Measurements published in ChEMBL document CHEMBL4831478, “Bispecific Estrogen Receptor α Degraders Incorporating Novel Binders Identified Using DNA-Encoded Chemical Library Screening” (J Med Chem, 2021).
Active and inactive are the calls of the source. The rule behind the calls is not given here.

Columns and labels:
[1] = Half life in CD1 mouse at 10 mg/kg, sc administered as single dose […]; format: ADME, organism-based; settings: in vivo
[2] = Bioavailability in CD1 mouse at 10 mg/kg, sc administered as single dose […]; format: ADME, organism-based; settings: in vivo
ZR-75-1 = assay: Antiproliferative activity against human ZR-75-1 cells assessed as growth inhibition incubated for 7 days by CellTiter-Glo assay; format: functional; settings: ZR-75-1, 168 h, time 7 day
Procedure, shortened: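 Breast lines from ATCC, maintained in ATCC-specified media, treated with increasing compound doses in full-serum (complete) media for 7 days. Relative cell number measured by CellTiter-Glo ATP read-out.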

MCF7 [3] = assay: Antiproliferative activity against human MCF7 cells assessed as growth inhibition preincubated with estradiol for 30 mins followed by compound addition and measured after 72 hrs by CellTiter-Glo assay; format: functional
[4] = biological target: T1, Estrogen receptor (Homo sapiens) (UniProt P03372); assay: Induction of ERalpha degradation in human MCF7 cells assessed as reduction in ERalpha expression at 1 uM after 2 hrs by Western blotting analysis; format: cell-based
T1 sequence (whole entry): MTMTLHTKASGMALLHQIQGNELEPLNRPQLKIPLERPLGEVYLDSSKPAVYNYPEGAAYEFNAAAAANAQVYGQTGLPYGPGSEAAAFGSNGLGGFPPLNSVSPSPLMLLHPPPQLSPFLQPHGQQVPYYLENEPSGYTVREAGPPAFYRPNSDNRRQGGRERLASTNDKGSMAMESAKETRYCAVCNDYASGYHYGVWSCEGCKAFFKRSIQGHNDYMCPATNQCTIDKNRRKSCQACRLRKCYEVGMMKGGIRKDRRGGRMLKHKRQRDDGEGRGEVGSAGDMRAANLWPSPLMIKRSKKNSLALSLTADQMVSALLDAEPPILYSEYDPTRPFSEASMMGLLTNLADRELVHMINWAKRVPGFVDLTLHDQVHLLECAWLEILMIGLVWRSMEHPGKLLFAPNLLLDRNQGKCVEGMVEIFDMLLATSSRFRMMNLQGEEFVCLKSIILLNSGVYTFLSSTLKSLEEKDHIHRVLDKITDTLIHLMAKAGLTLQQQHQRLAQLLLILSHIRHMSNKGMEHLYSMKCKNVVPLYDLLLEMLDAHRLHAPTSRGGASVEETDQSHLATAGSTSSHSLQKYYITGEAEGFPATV
Procedure, shortened: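 MCF7 cells in hormone-deprived media (agonist mode) or full-serum media (antagonist mode) were treated with 1 μM compound over a 48 h time course. Cells were lysed and ERα was detected by western blot, with tubulin as the normalizer.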

Mus musculus = assay: Induction of ERalpha degradation in CD1 mouse xenografted with human MCF7 cells assessed as reduction in ERalpha level at 10 mg/kg, sc measured after 3 days by Western blotting analysis; format: functional, organism-based; settings: time 3.0 day
Estrogen receptor [5] = biological target: T2, Estrogen receptor (Homo sapiens, UniProt P03372); assay: (§1) Antagonist activity at ERalpha in human MCF7 cells assessed as reduction in PGR gene expression incubated for 24 hrs by qPCR analysis; format: cell-based
T2 sequence (P03372 whole entry): T1 sequence (whole entry)
Procedure, shortened: (§2)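 MCF7 cells in complete media, incubated 72 h, then dosed in a 6-point series (0.5% DMSO final) for 24 h at 37 °C. RNA extracted, cDNA made, TaqMan qPCR for progesterone receptor normalized to TBP. Comparative CT (ΔΔCT) used for dose-response curves.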

[6] = biological target: T1, Estrogen receptor (Homo sapiens); assay: as §1; format: cell-based; settings: filed as antagonist; procedure, shortened: as §2
[7] = Apparent permeability of compound across apical to basolateral side in MDCK cells; format: ADME, cell-based, Canis lupus familiaris; settings: dog
Estrogen receptor [8] = biological target: Estrogen receptor (Homo sapiens, UniProt P03372, D538G); assay: Binding affinity to ERalpha D538G mutant (unknown origin) expressed in Escherichia coli preincubated for 15 mins followed by ligand addition and measured after 1 hr by fluorescent polarization assay
Procedure, shortened: (§3)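 ERα LBD (aa 307–554), WT or D538G, S463P, Y537S, with N-terminal Avi-Tev-His tag, expressed in E. coli T7 Express (20 °C, 12 h, IPTG). Purified by Ni-NTA then size exclusion. Compound preincubated with protein 15 min, fluorescent ligand added, 1 h at room temperature. FP read ex 485/em 535 nm; duplicate runs averaged.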

MCF7 [9] = assay: Antiproliferative activity against human MCF7 cells assessed as growth inhibition preincubated with estradiol for 30 mins followed by compound addition and measured after 7 days by CellTiter-Glo assay; format: functional; settings: MCF7, 168 h, time 7 day
Procedure, shortened: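 MCF7 cells seeded in hormone-deprived media for 72 h. All wells except minimum-signal controls received 0.1 nM estradiol for 30 min, then compound in a 10-point dose series. Incubated 7 days at 37 °C, 5% CO2; ATP content read by CellTiter-Glo 2.0. Duplicate runs averaged.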

MCF7 [10] = assay: Antitumor activity against human MCF7 cells xenografted in CD1 mouse assessed as tumor growth inhibition at 10 mg/kg, sc administered once daily for 28 days by caliper method; format: functional; settings: 672 h, time 28 day, read-out: TGI
Procedure, shortened: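 Mice implanted with 17β-estradiol pellets (0.18 mg) 2 days before sc right-flank inoculation of 10×10^6 MCF-7 cells in PBS/Matrigel (50:50). Randomized at mean tumor 165 mm³, 8 per group. Dosed 10 mg/kg sc qd; fulvestrant reference 3 mg/mouse sc weekly. Caliper measurements twice weekly, V = 0.5a×b². TGI from medians. Body weight recorded before each dosing.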

[11] = biological target: T1, Estrogen receptor (Homo sapiens); assay: Induction of ERalpha degradation in human T47D cells assessed as decrease in ERalpha protein expression incubated for 24 hrs by Western blotting analysis; format: cell-based
Procedure, shortened: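 T47D cells were treated with increasing doses for 24 h. Lysates were western blotted with rabbit anti-ERα, and actin served as the loading control. DC50 was read from the dose series.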

Estrogen receptor [12] = biological target: Estrogen receptor (Homo sapiens, UniProt P03372, Y537S); assay: Binding affinity to ERalpha Y537S mutant (unknown origin) expressed in Escherichia coli preincubated for 15 mins followed by ligand addition and measured after 1 hr by fluorescent polarization assay; procedure, shortened: as §3
Chain of Estrogen receptor (Homo sapiens, UniProt P03372, Y537S) (P03372 whole entry Y537S): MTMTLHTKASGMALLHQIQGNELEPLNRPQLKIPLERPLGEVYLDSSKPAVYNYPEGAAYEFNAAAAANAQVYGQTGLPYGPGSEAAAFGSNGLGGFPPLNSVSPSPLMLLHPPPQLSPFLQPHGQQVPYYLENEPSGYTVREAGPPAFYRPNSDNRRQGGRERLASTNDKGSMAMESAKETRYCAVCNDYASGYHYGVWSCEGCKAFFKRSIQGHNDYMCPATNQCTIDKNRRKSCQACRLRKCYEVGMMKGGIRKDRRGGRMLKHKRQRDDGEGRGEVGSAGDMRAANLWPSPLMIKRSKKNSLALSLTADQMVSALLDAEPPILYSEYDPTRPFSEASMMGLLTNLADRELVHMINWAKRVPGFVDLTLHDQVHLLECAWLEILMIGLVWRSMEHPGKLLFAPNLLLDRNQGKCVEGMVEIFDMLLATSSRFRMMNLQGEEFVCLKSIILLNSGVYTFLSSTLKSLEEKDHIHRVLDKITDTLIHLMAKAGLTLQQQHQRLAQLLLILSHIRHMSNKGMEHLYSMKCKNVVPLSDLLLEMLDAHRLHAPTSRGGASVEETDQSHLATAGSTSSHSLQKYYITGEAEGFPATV

Chain of Estrogen receptor (Homo sapiens, UniProt P03372, D538G) (P03372 whole entry D538G, the tested form may be a part): as the sequence (P03372 whole entry Y537S) above, with S537Y, D538G counted along it

Q: For Cc1ncsc1-c1ccc([C@@H](C)NC(=O)[C@@H]2C[C@@H](O)CN2C(=O)[C@H](NC(=O)COCCOCc2cn(CCOc3ccc(N(Cc4cccc(O)c4Cl)CC4(c5ccccc5F)CCCC4)cc3)nn2)C(C)(C)C)cc1, which half-life [1] is on record?
A: 17 h

Q: What about the bioavailability [2] of the same compound?
A: > 100%

Q: And the GI50 (ZR-75-1)?
A: 40.9 nM

Q: And the GI50 (MCF7 [3])?
A: > 10000 nM

Q: What about the Activity [4] of the same compound?
A: Active

Q: And the Activity (Mus musculus)?
A: Active

Q: And the EC50 (Estrogen receptor [5])?
A: 27 nM

Q: What about the Activity [6] of the same compound?
A: Dose-Dependent Effect

Q: And the Papp A→B [7]?
A: < 0.1 ×10⁻⁶ cm/s

Q: What about the IC50 (Estrogen receptor [8]) of the same compound?
A: 517 nM

Q: And the GI50 (MCF7 [9])?
A: 30 nM

Q: And the inhibition in vivo at 10 mg/kg (MCF7 [10])?
A: 30.8%

Q: What about the Activity [11] of the same compound?
A: Active

Q: What about the IC50 (Estrogen receptor [12]) of the same compound?
A: 419 nM
